In ChEMBL document CHEMBL5257094, “Synthesis and analysis of novel catecholic ligands as inhibitors of catechol-O-methyltransferase” (Bioorg Med Chem Lett, 2023):
Active and inactive are the calls of the source. The calls are words filed in the database; no cut-off is given here.

Tests used:
[1] = Stability of compound in phosphate buffer at 7.4 assessed as drug degradation incubated for 1 hr by HPLC analysis; format: physicochemical; details: for degraded at 1 h: phosphate buffer, pH 7.4, read-out: Drug degradation; for Stability: buffer, pH 7.4, 1 h
Outline: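 Compounds were incubated at assay conditions, 37 °C in phosphate buffer at pH 7.4, for 1 hour. Degradation was then assessed by HPLC analysis.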

[2] = target: T1, Catechol O-methyltransferase (Homo sapiens) (UniProt P21964); test: Inhibition of S-COMT (unknown origin) assessed as scopoletin formation by measuring fluorescence using 6,7-dihydroxycoumarin as substrate at 100 uM and measured for 60 mins by fluorescence based microplate reader assay
T1 sequence (whole entry): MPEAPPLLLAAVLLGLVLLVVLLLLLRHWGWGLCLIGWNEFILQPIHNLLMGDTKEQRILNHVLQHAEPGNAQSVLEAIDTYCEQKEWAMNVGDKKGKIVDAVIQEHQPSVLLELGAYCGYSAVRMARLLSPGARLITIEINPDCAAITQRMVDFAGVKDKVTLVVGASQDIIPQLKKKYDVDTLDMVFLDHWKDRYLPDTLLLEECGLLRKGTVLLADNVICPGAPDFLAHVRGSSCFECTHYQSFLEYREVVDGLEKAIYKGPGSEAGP
Outline: (§1)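 Soluble COMT (S-COMT) activity was run at 37 °C and pH 7.4. The substrate was aesculetin (6,7-dihydroxycoumarin) at 6 μM, which methylation converts to fluorescent scopoletin. Fluorescence was read over 60 min. Test catechols were added at 10 μM or 100 μM. Each was assayed at least in triplicate, and the signal was normalized to the no-inhibitor aesculetin fluorescence.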

[3] = target: T1, Catechol O-methyltransferase (Homo sapiens); test: Inhibition of S-COMT (unknown origin) assessed as scopoletin formation by measuring fluorescence using 6,7-dihydroxycoumarin as substrate at 10 uM and measured for 60 mins by fluorescence based microplate reader assay; outline: as §1
[4] = Dissociation constant, pKa of compound pH 3.01 to 12.36 at 0.2 mM by spectroscopic analysis; format: physicochemical
Outline: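 Five-buffer series in which CHES replaced Borax over pH 8.2–10.8, with KCl buffers added to widen the range. Compound dissolved in each buffer across pH 3.01–12.36 to a final 0.2 mM. Absorbance was read, normalized, and fitted to give the first and, where determinable, second catechol hydroxyl pKa.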

| SMILES | degraded at 1 h [1] [%] | inhibition [2] | inhibition [3] | Stability [1] | pKa at 200 µM [4] |
| --- | --- | --- | --- | --- | --- |
| NCCc1cc(O)c(O)cc1O [OXIDOPAMINE] | > 40 | Active | inactive | – | – |
| N#CCCc1cc(O)c(O)cc1[N+](=O)[O-] | – | Active | inactive | Stable | – |
| N#CCCc1ccc(O)c(O)c1 | – | Active | inactive | Unstable | – |
| NCCc1cc(O)c(O)cc1C(=O)O | – | inactive | inactive | Stable | – |
| Oc1cc2c(cc1O)CNCC2 | – | inactive | inactive | Unstable | – |
| NCCc1cc(O)c(O)cc1Br | – | inactive | inactive | Stable | – |
| NCCc1cc(O)c(O)cc1[N+](=O)[O-] | – | 50% | inactive | Stable | 6.33 |
| N#Cc1ccc(O)c(O)c1 | – | Active | inactive | Stable | 7.45 |
| N#Cc1cc(O)c(O)cc1CCN | – | 30% | inactive | Stable | – |
| N#CCc1cc(O)c(O)cc1[N+](=O)[O-] | < 5 | Active | Active | – | 6.23 |
| NCCc1ccc(O)c(O)c1 [DOPAMINE] | – | – | – | Stable | 8.66 |
| N#CCc1ccc(O)c(O)c1 | – | Active | inactive | Stable | 9.6 |
